The source of these data is ChEMBL document CHEMBL1138014, “1-(2-Aminoethyl)-3-(arylsulfonyl)-1H-indoles as novel 5-HT6 receptor ligands” (Bioorg Med Chem Lett, 2004).

Holding throughout (type): cell-based
Test [1] has as its target T1, 5-hydroxytryptamine receptor 6 (Homo sapiens, UniProt P50406). The test can be described thus: Inhibitory concentration against human 5-hydroxytryptamine 6 receptor transfected in HeLa cells in cAMP assay. In outline:
(§1)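 Human 5-HT6 receptor stably transfected into HeLa cells. Cells were washed with Krebs buffer, then preincubated for 5 min at 37°C in Krebs with 500 µM IBMX. They were then exposed to test compound (0.1–10,000 nM) for 10 min at 37°C. The reaction was stopped with 0.5 M perchloric acid, and intracellular cAMP was measured by scintillation proximity radioimmunoassay.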

Test [2] deals with T1, 5-hydroxytryptamine receptor 6. Briefly: Inhibitory potency against human 5-hydroxytryptamine 6 receptor transfected in HeLa cells in cAMP assay. In outline: as §1
The target is the same in test [3]. The test can be described thus: Binding affinity against human 5-hydroxytryptamine 6 receptor transfected in HeLa cells.
For test [4] the target is unchanged. Briefly: Percent inhibitory activity against human 5-hydroxytryptamine 6 receptor transfected in HeLa cells at 1 uM.

T1 sequence (P50406 whole entry): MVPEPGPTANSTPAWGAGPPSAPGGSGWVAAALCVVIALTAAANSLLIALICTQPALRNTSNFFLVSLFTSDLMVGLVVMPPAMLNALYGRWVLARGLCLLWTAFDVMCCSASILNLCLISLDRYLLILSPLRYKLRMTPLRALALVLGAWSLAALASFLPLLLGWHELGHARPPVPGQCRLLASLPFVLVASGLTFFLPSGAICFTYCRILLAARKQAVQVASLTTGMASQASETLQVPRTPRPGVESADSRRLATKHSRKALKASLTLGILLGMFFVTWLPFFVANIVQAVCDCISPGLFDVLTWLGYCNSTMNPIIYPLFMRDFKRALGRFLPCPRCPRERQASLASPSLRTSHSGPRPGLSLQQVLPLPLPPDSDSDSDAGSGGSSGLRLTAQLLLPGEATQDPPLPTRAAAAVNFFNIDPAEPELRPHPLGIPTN

Consider `CNCCn1cc(S(=O)(=O)c2cccc3ccccc23)c2ccccc21`, for which, in test [1], the concentration for half-maximal inhibition (IC50) was determined as 359 nM. Further, the Imax in test [2] turned out to be 97%. Further, in test [3], the inhibitory constant (Ki) worked out at 5.7 nM.
In test [4], `COc1ccc2c(c1)c(S(=O)(=O)c1ccccc1)cn2CCN1CCCCC1` yielded an inhibition of 55%.
Molecule `CN(C)CCn1cc(S(=O)(=O)c2ccccc2OC(F)(F)F)c2ccccc21` yielded an IC50 in test [1] of 792 nM. In test [2], this molecule gave an Imax of 100%.
Consider `COc1ccc2c(c1)c(S(=O)(=O)c1ccccc1)cn2CCN`, for which the inhibition in test [4] is 86%.
Regarding `COc1ccc2c(S(=O)(=O)c3ccccc3)cn(CCN)c2c1`, in test [4], the inhibition stood at 78%.
`COc1cccc2c(S(=O)(=O)c3ccccc3)cn(CCN(C)C)c12` showed a half-maximal inhibitory concentration (IC50) in test [1] of 23 nM. The molecule further displayed an Imax in test [2] of 80.5%.
In test [3], `NCCn1cc(S(=O)(=O)c2ccccc2)c2cc(F)ccc21` came in with a Ki of 27 nM.
In test [4], `CN(C)CCn1cc(S(=O)(=O)c2ccccc2)c2ccc(C#N)cc21` had an inhibition of 42%.
On to `NCCc1cn(S(=O)(=O)c2ccccc2)c2ccccc12`, for which, in test [3], the Ki came to 10.3 nM.
The molecule `CNCCn1cc(S(=O)(=O)c2ccccc2)c2ccccc21` yielded a Ki in test [3] of 15.5 nM.
In test [3], `CNCCc1cn(S(=O)(=O)c2ccccc2)c2ccccc12` displayed a Ki of 5 nM.
Take `CN(C)CCn1cc(S(=O)(=O)c2cccc3ccccc23)c2ccccc21`: the IC50 in test [1] was 47 nM. Further, the Imax in test [2] was found to be 97%. In addition, the inhibition constant (Ki) in test [3] came to 3.7 nM.
